Converted amounts (≈) assume the structure as drawn.

As usually defined, the MIC is the least concentration at which growth counts as inhibited. A low value points to inhibition by little substance.

What all share (type): functional
One assay deals with Mucor hiemalis. Kind of assay: Antimicrobial activity against Mucor hiemalis by serial dilution method. In a few lines: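 Fungal MIC by serial dilution in 96-well plates. Organism cultivated in MYC medium (1.0% phytone peptone, 1.0% glucose, 1.19% HEPES, pH 7.0) at 30 °C, 160 rpm.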
The nature of assay [1]: Antimicrobial activity against Arthrobacter rubellus by serial dilution method. In a few lines: (§1)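 MIC by serial dilution in 96-well plates. Test bacteria grown in EBS medium (0.5% peptone, 0.5% glucose, 0.1% meat extract, 0.1% yeast extract, 50 mM HEPES, pH 7.0) at 30 °C with shaking at 160 rpm.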
A further assay deals with Pimelobacter simplex. In words: Antimicrobial activity against Nocardioides simplex by serial dilution method. In outline:
as §1

Another assay deals with Mycobacterium lacticola. In words: Antimicrobial activity against Mycobacterium lacticola by serial dilution method. In outline: as §1
Assay [2] deals with Mycolicibacterium diernhoferi. Kind of assay: Antimicrobial activity against Mycobacterium diernhoferi by serial dilution method. In a few lines: as §1
For the next assay, the system named is Stutzerimonas stutzeri. In words: Antimicrobial activity against Pseudomonas stutzeri by serial dilution method. In outline: as §1
In assay [3] the test system is Chromobacterium violaceum. In words: Antimicrobial activity against Chromobacterium violaceum by serial dilution method. In outline:
as §1

For a further assay, the system named is Escherichia coli. Kind of assay: Antimicrobial activity against Escherichia coli expressing mutant TOLC by serial dilution method.

With `C=C(C)/C=C/c1cccc2[nH]cc(C=O)c12` [INDIACEN A], the minimum inhibitory concentration (MIC) against Mucor hiemalis was 16.6 µg/mL (≈ 78.6 µM); in assay [1] it was 16.6 µg/mL (≈ 78.6 µM); against Pimelobacter simplex, 8.3 µg/mL (≈ 39.3 µM); in the assay on Mycobacterium lacticola, 16.6 µg/mL (≈ 78.6 µM); in assay [2] it was 16.6 µg/mL (≈ 78.6 µM); against Stutzerimonas stutzeri, over 33 µg/mL. Besides, the MIC (in assay [3]; against Escherichia coli) was 16.6 µg/mL (≈ 78.6 µM) in each case.
On to `CC(/C=C/c1cccc2[nH]cc(C=O)c12)=C\Cl` [INDIACEN B], for which the MIC against Mucor hiemalis was 16.6 µg/mL (≈ 67.6 µM); in assay [1], 0.8 µg/mL (≈ 3.26 µM); against Pimelobacter simplex it was 3.3 µg/mL (≈ 13.4 µM); in the assay on Mycobacterium lacticola, 33 µg/mL (≈ 134 µM); in assay [2] it was over 33 µg/mL; in the assay with Stutzerimonas stutzeri, 33 µg/mL (≈ 134 µM). In addition, the MIC (in assay [3]; against Escherichia coli) was 33 µg/mL (≈ 134 µM) each time.

Values taken from ChEMBL document CHEMBL2151001, “Indiacens A and B: prenyl indoles from the myxobacterium Sandaracinus amylolyticus” (2012).
